Measurements of several laboratories.
Protocols differ between the studies behind these lines.
Target: Homeodomain-interacting protein kinase 2 (HIPK2, Homo sapiens, UniProt Q9H2X6)

| Structure (SMILES) | read-out | method | concentration | remaining binding [%] |
| --- | --- | --- | --- | --- |
| Cc1cnn2ncc(-c3ccnc(N(C)C)n3)c2c1 | binding | – | 1 µM | 63 |
| Cc1cc(-n2nc(Cc3cc(F)cc(C(F)(F)F)c3)nc2C)ccc1C(N)=O | cell-free assay | competition with immobilised ligand | 1 µM | 100 |
| CN(C)c1nccc(-c2cnc3ncccn23)n1 | binding | – | 1 µM | 36 |
| COc1cnc(Nc2cccc(S(N)(=O)=O)c2)nc1N1CCN(c2ccccc2)C(=O)C1 | binding | competition with immobilised ligand | 1 µM | 100 |
| CCN1CCN(Cc2ccc(C(=O)Nc3ccc(C)c(Oc4ccc5c(c4)CC(=O)N5)c3)cc2C(F)(F)F)CC1 | binding | competition with immobilised ligand | 1 µM | 100 |
| O=C(c1ccc(Nc2ncc(Cl)c(-c3ccc(Cl)s3)n2)cc1)N1CCC(N2CCCC2)CC1 | binding | competition with immobilised ligand | 1 µM | 0.15 |
| N[C@@H]1CCN(c2nccc(-c3cnn4ncccc34)n2)C1 | binding | – | 1 µM | 100 |
| O=C(NCCCN1CCOCC1)c1ccc(Nc2nccc(-c3cc4ccccc4s3)n2)cc1 | binding | competition with immobilised ligand | 1 µM | 34 |
| CCC(=O)N[C@@H]1CC[C@H](C(=O)N(C)c2ccc(-c3nc4ccccc4o3)cc2)C1 | cell-free assay | competition with immobilised ligand | 1 µM | 100 |
| O=C(Nc1c[nH]nc1C(=O)NC1CCNCC1)c1cc(F)cc(F)c1 | binding | competition with immobilised ligand | 1 µM | 33 |
| Cc1cnc(Nc2ccc(C(=O)N3CCC(N4CCCC4)CC3)cc2)nc1-c1cc2ccccc2s1 | binding | competition with immobilised ligand | 1 µM | 0.5 |
| Cc1c[nH]c2nccc(Oc3c(F)cc(Nc4cc(Cl)nc(N)n4)cc3F)c12 | cell-free assay | competition with immobilised ligand | 0.1 µM | 90 |
| C[C@@H]1CCN(c2nccc(-c3cnn4ncccc34)n2)C1 | binding | – | 1 µM | 61 |
| CN(C)C(=O)Cn1cc(-c2nc(C3(c4ccc(-c5cnc(N)nc5)cc4)CC3)no2)cn1 | cell-free assay | competition with immobilised ligand | 1 µM | 94 |
| F[C@@H]1CCN(c2nccc(-c3cnn4ncccc34)n2)C1 | binding | – | 1 µM | 100 |
| COc1ncc2cc3ccccc3nc2c1C#N | cell-free assay | competition with immobilised ligand | 5 µM | 98 |
| CCCOc1ccc([C@@H]2[C@@H](C(=O)O)[C@H](c3ccc4c(c3)OCO4)CN2CC(=O)Nc2c(CC)cccc2CC)cc1 | cell-free assay | competition with immobilised ligand | 1 µM | 80 |
| c1cncc(-c2cccc(Nc3nccc(NC4CCCCC4)n3)c2)c1 | binding | competition with immobilised ligand | 10 µM | 53 |
| CC(C)(O)c1cncc(-c2nc3ccc(F)cc3n2C2CC2)c1 | cell-free assay | competition with immobilised ligand | 1 µM | 100 |
| CNC(=O)[C@@H]1CC[C@@H](n2c(-c3ccc4cnccc4c3)nc3ccc(C(=O)NCc4cccc(C(N)=O)c4)cc32)C1 | binding | competition with immobilised ligand | 1 µM | 100 |
| O=C(NCc1ncc(C(F)(F)F)cc1Cl)c1ccc2c(c1)C1(CCS(=O)(=O)CC1)[C@@H](C1CC1)N2S(=O)(=O)c1ccc(F)cc1 | cell-free assay | competition with immobilised ligand | 1 µM | 72 |
| COc1ccnn2ncc(-c3ccnc(N(C)C)n3)c12 | binding | – | 1 µM | 71 |
